Experimental findings from ChEMBL document CHEMBL3286371, “wALADin benzimidazoles differentially modulate the function of porphobilinogen synthase orthologs” (J Med Chem, 2014) are described below.

SMILES strings stand for the structures. Calls of active or inactive are those of the source. The rule behind the calls is not given here.

Test [1] concerns the target T1, Delta-aminolevulinic acid dehydratase (Escherichia coli (strain K12)) (UniProt P0ACB2).
T1 sequence (whole entry): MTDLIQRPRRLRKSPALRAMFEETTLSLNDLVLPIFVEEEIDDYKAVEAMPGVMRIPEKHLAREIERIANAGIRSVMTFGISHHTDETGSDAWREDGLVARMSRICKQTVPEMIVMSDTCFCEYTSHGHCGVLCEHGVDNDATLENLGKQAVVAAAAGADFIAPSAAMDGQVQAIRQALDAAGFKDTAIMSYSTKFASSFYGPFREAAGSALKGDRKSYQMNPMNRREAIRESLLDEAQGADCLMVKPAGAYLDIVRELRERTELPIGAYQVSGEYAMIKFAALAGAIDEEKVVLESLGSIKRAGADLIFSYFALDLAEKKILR
Put plainly: Inhibition of Escherichia coli recombinant PBGS using 5-ALA as substrate at 50 to 200 uM at pH 7 to 8.5 by buffer scan assay.

For test [2], the target named is T2, Delta-aminolevulinic acid dehydratase, chloroplastic (Pisum sativum) (UniProt P30124).
T2 sequence (whole entry): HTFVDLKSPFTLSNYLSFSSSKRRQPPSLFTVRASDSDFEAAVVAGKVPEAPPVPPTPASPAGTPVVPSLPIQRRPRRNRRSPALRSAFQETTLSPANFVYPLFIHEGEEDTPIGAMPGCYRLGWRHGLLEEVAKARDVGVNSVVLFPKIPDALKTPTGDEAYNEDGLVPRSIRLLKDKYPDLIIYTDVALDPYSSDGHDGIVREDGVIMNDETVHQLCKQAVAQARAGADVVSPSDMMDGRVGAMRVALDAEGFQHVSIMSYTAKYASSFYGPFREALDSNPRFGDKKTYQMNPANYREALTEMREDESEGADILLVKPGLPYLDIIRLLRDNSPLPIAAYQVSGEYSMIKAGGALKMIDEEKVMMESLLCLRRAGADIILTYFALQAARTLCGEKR
In words: Inhibition of Pisum sativum PBGS using 5-ALA as substrate at 8 to 2000 uM after 30 mins by nondenaturing PAGE analysis. To be noted: Lathyrus oleraceus.

Test [3] concerns the target T1, Delta-aminolevulinic acid dehydratase (Escherichia coli (strain K12)). Put plainly: Stimulation of Escherichia coli recombinant PBGS assessed as reduction in Mg2+-induced conversion of dimer to octamer at 8 to 2000 uM by nondenaturing PAGE analysis. The essentials: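 EcPBGS (3 μg) preincubated 20 min at 37 °C in BTP pH 8.1 buffer with varied Mg2+, Zn2+ and wALADin1. Run on 7.5% nondenaturing PAGE; Coomassie stain plus in-gel activity with 500 μM 5-ALA and Ehrlich's reagent.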

In test [4] the target is Delta-aminolevulinic acid dehydratase (Yersinia enterocolitica W22703) (UniProt F4MUJ9). Put plainly: Stimulation of Yersinia enterocolitica recombinant PBGS expressed in Escherichia coli at 125 to 2000 uM by nondenaturing PAGE analysis in presence of Mg2+ and K+. The essentials: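 YePBGS (2 μg) preincubated 20 min at 37 °C in BTP pH 8.0 buffer with K+, Mg2+ and wALADin1. Run on 7.5% nondenaturing PAGE; Coomassie stain and in-gel activity (100 mM KCl, 10 mM MgCl2, 500 μM 5-ALA) read with Ehrlich's reagent.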

In test [5] the target is Delta-aminolevulinic acid dehydratase (Pseudomonas aeruginosa (strain ATCC 15692 / PAO1 / 1C / PRS 101 / LMG12228)) (UniProt Q59643). In words: Stimulation of Pseudomonas aeruginosa PAO1 recombinant PBGS assessed as stabilization of dimeric form at 8 to 2000 uM by nondenaturing PAGE analysis in presence of Mg2+ and K+ and 5-ALA.
For test [6] the target is unchanged. Put plainly: Stimulation of Pseudomonas aeruginosa PAO1 recombinant PBGS using 5-ALA as substrate at 10 to 1000 uM at pH 8 in presence of MgCl2 and KCl.
For test [7] the target is unchanged. In words: Stimulation of Pseudomonas aeruginosa PAO1 recombinant PBGS using 5-ALA as substrate at 10 to 1000 uM at pH 8 in presence of 0.1 to 10000 uM MgCl2.
Test [8] concerns the target T1, Delta-aminolevulinic acid dehydratase (Escherichia coli (strain K12)). Put plainly: Stimulation of Escherichia coli recombinant PBGS using 5-ALA as substrate at 10 to 1000 uM at pH 8 in presence of 0.1 to 10000 uM MgCl2.
Test [9] deals with T3, Delta-aminolevulinic acid dehydratase (Escherichia coli (strain K12), UniProt P0ACB2).
T3 sequence (P0ACB2 whole entry): T1 sequence (whole entry)
In words: Stimulation of Escherichia coli recombinant PBGS using 5-ALA as substrate. The essentials:
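E. coli PBGS at 200 nM subunit in 100 mM BTP-HCl pH 8.1 with 1 mM MgCl2, 10 μM ZnCl2, 5 mM DTT and 0.2 mM 5-ALA, 10 min at 36 °C. Porphobilinogen detected with Ehrlich's reagent. Activity normalized to control with 6.7% DMSO set at 100%. EC50 by log(agonist) vs response variable-slope fit.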

In test [10] the target is T4, Delta-aminolevulinic acid dehydratase (Wolbachia sp. subsp. Brugia malayi (strain TRS)) (UniProt Q5GSR3).
T4 sequence (whole entry): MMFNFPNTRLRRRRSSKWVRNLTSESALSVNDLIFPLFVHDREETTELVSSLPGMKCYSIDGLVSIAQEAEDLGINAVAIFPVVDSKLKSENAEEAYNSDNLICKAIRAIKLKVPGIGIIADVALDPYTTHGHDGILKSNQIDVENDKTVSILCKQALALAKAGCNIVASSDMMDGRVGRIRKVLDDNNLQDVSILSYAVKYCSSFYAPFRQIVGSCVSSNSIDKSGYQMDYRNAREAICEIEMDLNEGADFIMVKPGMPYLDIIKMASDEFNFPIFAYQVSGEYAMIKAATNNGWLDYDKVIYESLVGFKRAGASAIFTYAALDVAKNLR
To be noted: 25 to 2500 uM.

Chain of Delta-aminolevulinic acid dehydratase (Pseudomonas aeruginosa (strain ATCC 15692 / PAO1 / 1C / PRS 101 / LMG12228)) (Q59643 whole entry): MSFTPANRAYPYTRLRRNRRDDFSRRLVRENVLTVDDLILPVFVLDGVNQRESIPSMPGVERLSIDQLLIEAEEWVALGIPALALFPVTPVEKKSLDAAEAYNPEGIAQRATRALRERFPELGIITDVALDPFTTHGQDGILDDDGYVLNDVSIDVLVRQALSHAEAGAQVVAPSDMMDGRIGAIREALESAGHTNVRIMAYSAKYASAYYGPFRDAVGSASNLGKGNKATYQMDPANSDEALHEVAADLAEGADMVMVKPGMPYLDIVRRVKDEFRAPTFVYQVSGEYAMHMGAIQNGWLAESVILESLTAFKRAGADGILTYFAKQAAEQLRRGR
Chain of Delta-aminolevulinic acid dehydratase (Yersinia enterocolitica W22703) (F4MUJ9 as listed by the source): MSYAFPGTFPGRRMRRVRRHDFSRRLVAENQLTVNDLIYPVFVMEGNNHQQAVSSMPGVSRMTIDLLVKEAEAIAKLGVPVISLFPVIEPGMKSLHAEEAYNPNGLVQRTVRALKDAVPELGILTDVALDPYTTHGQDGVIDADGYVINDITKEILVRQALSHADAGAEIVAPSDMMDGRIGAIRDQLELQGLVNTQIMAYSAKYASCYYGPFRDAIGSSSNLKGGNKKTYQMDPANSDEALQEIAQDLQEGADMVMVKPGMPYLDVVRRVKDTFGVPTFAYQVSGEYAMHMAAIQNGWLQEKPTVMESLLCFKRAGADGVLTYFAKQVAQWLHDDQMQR

With `O=C(O)c1ccc2c(c1)nc(CCNC(=O)c1cccs1)n2Cc1cccc(C(F)(F)F)c1`, the inhibition entry in [1] and in test [2] was “Active” in each case. Moreover, the result in test [3], in test [6], in test [7] and in [8] was Active. The result in [4] and in [5] was inactive. The EC50 in test [9] came to 60 µM. In [10], the inhibition entry was “inactive”.
